Reference: ChEMBL document CHEMBL1212917, “Substituted E-3-(3-indolylmethylene)-1,3-dihydroindol-2-ones with antitumor activity. In depth study of the effect on growth of breast cancer cells” (2010)
Activity calls are given as the source filed them. No cut-off for these calls is given here.

Assays:
[1] = Growth inhibition of human leukemia cells after 48 hrs; format: functional; details: Leukemia cell; for CC50: read-out: LC50 (the source's name)
NSCLC = assay: Growth inhibition of human NSCLC cells after 48 hrs; format: functional
[2] = Growth inhibition of human colon cancer cells after 48 hrs; format: functional; details: Cancer cell lines; for CC50: read-out: LC50 (the source's name)
[3] = Growth inhibition of human CNS cancer cells after 48 hrs; format: functional; details: Cancer cell lines; for CC50: read-out: LC50 (the source's name)
[4] = Growth inhibition of human melanoma cells after 48 hrs; format: functional; details: Melanoma cell; for CC50: read-out: LC50 (the source's name)
[5] = Growth inhibition of human Ovarian cancer cells after 48 hrs; format: functional; details: Cancer cell lines; for CC50: read-out: LC50 (the source's name)
[6] = Growth inhibition of human renal cancer cells after 48 hrs; format: functional; details: Cancer cell lines; for CC50: read-out: LC50 (the source's name)
[7] = Growth inhibition of human prostate cancer cells after 48 hrs; format: functional; details: Cancer cell lines; for CC50: read-out: LC50 (the source's name)
[8] = Growth inhibition of human breast cancer cells after 48 hrs; format: functional; details: Cancer cell lines; for CC50: read-out: LC50 (the source's name)
MCF7 [9] = assay: Antiproliferative activity against human MCF7 cells assessed as increase in tumor suppressor p53 expression at 5 uM after 20 hrs by Western blotting; format: functional
Summary of the method: (§1)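 MCF-7 cells in RPMI 1640 with 10% FBS and 2 mM L-glutamine at 37°C, 5% CO2, plated at 2×10^4 cells/cm2. Compound added 24 h later to 5 μM (DMSO vehicle in controls) for 20 h. Lysed in HEPES pH 7.5 buffer with DTT, EDTA, CHAPS, Triton X-100 and protease inhibitors, then freeze-thawed twice. SDS-PAGE at 80 μg protein/lane and immunoblotting for total and phospho ERK1/2 and Akt, p53 and p21, with β-actin. Densitometry used for quantitation.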

[10] = target: RAC-alpha serine/threonine-protein kinase (Homo sapiens) (UniProt P31749); assay: Inhibition of AKT phosphorylation in human MCF7 cells assessed as p-AKT level at 5 uM after 20 hrs by Western blotting; format: cell-based; summary of the method: as §1
MCF7 [11] = assay: Antiproliferative activity against human MCF7 cells assessed as increase in tumor suppressor p21 expression at 5 uM after 20 hrs by Western blotting; format: functional; details: in the assay text read “24 hrs” for “20 hrs”
MCF7 [12] = assay: Induction of apoptosis in human MCF7 cells assessed as Bax accumulation by immunofluorescence microscopy; format: functional, cell-based
Summary of the method: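 MCF-7 cells seeded on glass coverslips at 1×10^4 cells/cm2 and treated with 5 μM for 24 h. Fixed in 3% paraformaldehyde, washed in glycine and permeabilized in ice-cold 70% ethanol. Stained with mouse anti-Bax for 1 h at room temperature, then FITC anti-mouse IgG, with propidium iodide as nuclear counterstain. Imaged by confocal microscopy with excitation at 488 and 568 nm. Three experiments.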

MCF7 [13] = assay: Cell cycle arrest in human MCF7 cells assessed as accumulation at G2/M phase at 200 nM after 24 to 48 hrs; format: functional, cell-based
Summary of the method: (§2)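 MCF-7 cells plated at 2×10^4 cells/cm2 and exposed to 200 nM compound for 24 and 48 h; DMSO-treated controls. Cells detached with trypsin/EDTA and washed in PBS. Stained 30 min at room temperature in the dark with 50 μg/mL propidium iodide, 10 μg/mL RNase, 0.01% NP-40 and 0.1% sodium citrate. DNA content read by flow cytometry. Means ± s.e.m. of three determinations.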

MCF7 [14] = assay: Cell cycle arrest in human MCF7 cells assessed as accumulation at subG1 phase at 200 nM after 24 to 48 hrs; format: functional, cell-based; summary of the method: as §2
MCF7 [15] = assay: Growth inhibition of human MCF7 cells at 200 nM after 48 hrs by trypan blue exclusion cell counting

Chain of RAC-alpha serine/threonine-protein kinase (Homo sapiens) (P31749 whole entry): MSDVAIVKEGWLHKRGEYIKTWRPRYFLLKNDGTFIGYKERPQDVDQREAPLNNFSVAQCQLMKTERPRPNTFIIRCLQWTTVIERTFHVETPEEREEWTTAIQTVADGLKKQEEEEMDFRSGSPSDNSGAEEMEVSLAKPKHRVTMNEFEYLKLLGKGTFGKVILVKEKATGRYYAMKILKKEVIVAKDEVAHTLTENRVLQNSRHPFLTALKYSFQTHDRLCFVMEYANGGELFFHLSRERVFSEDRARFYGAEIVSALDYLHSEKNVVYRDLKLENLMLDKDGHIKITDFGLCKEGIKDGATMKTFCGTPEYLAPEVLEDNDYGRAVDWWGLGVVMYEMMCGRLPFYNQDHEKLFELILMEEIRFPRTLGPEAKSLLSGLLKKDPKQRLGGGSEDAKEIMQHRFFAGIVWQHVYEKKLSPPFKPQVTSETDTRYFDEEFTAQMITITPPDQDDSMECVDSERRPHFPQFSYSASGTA

Structure (SMILES) | GI50 [1] [µM] | CC50 [1] [µM] | GI50 (NSCLC) [µM] | LC50 (NSCLC) [µM] | GI50 [2] [µM] | CC50 [2] [µM] | GI50 [3] [µM] | CC50 [3] [µM] | GI50 [4] [µM] | CC50 [4] [µM] | GI50 [5] [µM] | CC50 [5] [µM] | GI50 [6] [µM] | CC50 [6] [µM] | GI50 [7] [µM] | CC50 [7] [µM] | GI50 [8] [µM] | CC50 [8] [µM] | Activity (MCF7 [9]) | TGI [7] [µM] | also measured
COc1cc2c(cc1C)N(C)C(=O)/C2=C/c1c(Cl)[nH]c2ccccc12 | 0.26 | 69.2 | 0.58 | 57.5 | 0.37 | 46.8 | 0.32 | 47.9 | 0.71 | 51.3 | 0.6 | 61.7 | 0.62 | 56.2 | 0.32 | 69.2 | 0.3 | 57.5 | Active | – | –
COc1cc2c(/C=C3/C(=O)Nc4cc(Cl)ccc43)c(Cl)n(C)c2cc1C | 0.02 | 39.8 | 0.07 | 93.3 | 0.02 | 25.1 | 0.02 | 23.4 | 0.02 | 50.1 | 0.03 | 52.5 | 0.04 | 70.8 | 0.02 | 21.4 | 0.05 | 72.4 | Active | 3.02 | fold change (FC) (MCF7 [9]; in the assay text read “after 24 hrs” for “after 20 hrs”): 3; Activity [10]: Active; Activity (MCF7 [11]): 90%; Activity (MCF7 [12]): Active; Activity (MCF7 [13]): Active; Activity (MCF7 [14]): Active; Activity (MCF7 [15]): Active
O=C1Nc2cccc(Cl)c2/C1=C\c1c(Cl)[nH]c2c1ccc1ccccc12 | 5.5 | 75.9 | 9.55 | 72.4 | 4.9 | 47.9 | 3.63 | 53.7 | 4.57 | 46.8 | 2.51 | 57.5 | 8.91 | 56.2 | 10.2 | 63.1 | 5.01 | 67.6 | – | 31.6 | TGI [1]: 25.7 µM; TGI (NSCLC): 28.2 µM; TGI [2]: 17.4 µM; TGI [3]: 17.8 µM; TGI [4]: 19.1 µM; TGI [5]: 13.2 µM; TGI [6]: 23.4 µM; TGI [8]: 19.9 µM
COc1ccc2c(c1)/C(=C\c1c(Cl)[nH]c3ccc(N(C)C)cc13)C(=O)N2 | 1.62 | 72.4 | 3.02 | 58.9 | 1.55 | 30.2 | 2.09 | 32.4 | 3.55 | 44.7 | 3.39 | 50.1 | 3.02 | 52.5 | 2.88 | 50.1 | 1.15 | 55 | – | – | –
COc1cc2c(cc1C)N(C)C(=O)/C2=C/c1c(Cl)n(C)c2cc(C)c(OC)cc12 | 6.92 | – | 19.5 | 93.3 | 20.4 | 97.7 | 10.5 | 61.7 | 16.2 | – | 18.6 | 89.1 | 15.8 | 77.6 | 35.5 | – | 6.76 | 83.2 | – | – | –
